Assay outcomes from PubChem.
PTEN del growth – growth suppressors of cells with PTEN tumor suppressor deletion. HCT116 PTEN-null viability, CellTiter-Glo, 60 h; stronger effect = lower value. 140,000 tested, 1.2% active. viability, % at 10 µM;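 active means viability at or below a set limit, 4 SD under the median of all tested compounds, cut at about 3.7% in these data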;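 further: PTEN knockout HCT116 line with beta catenin targeted HCT116 as companion control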
L major viab – inhibitors of Leishmania major promastigote growth. Leishmania major promastigotes, resazurin fluorescence viability. inhibition, % at 10 µM. 200,000 tested, 9% active. AID 1063; in the data active means inhibition above about 50%;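 further: promastigotes grown with compound for 44 hours at 28 °C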
TNAP inh hi DEA – inhibitors of human TNAP at high phosphate acceptor concentration; inhibition, % at 20 µM; P05186; purified TNAP, CDP-star luminescence, 1 M DEA; 200,000 tested, 0.03% active;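 active means over 50% inhibition of tissue-nonspecific alkaline phosphatase at 20 µM in the single-dose screen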
Target sequence (P05186 whole entry, looked up): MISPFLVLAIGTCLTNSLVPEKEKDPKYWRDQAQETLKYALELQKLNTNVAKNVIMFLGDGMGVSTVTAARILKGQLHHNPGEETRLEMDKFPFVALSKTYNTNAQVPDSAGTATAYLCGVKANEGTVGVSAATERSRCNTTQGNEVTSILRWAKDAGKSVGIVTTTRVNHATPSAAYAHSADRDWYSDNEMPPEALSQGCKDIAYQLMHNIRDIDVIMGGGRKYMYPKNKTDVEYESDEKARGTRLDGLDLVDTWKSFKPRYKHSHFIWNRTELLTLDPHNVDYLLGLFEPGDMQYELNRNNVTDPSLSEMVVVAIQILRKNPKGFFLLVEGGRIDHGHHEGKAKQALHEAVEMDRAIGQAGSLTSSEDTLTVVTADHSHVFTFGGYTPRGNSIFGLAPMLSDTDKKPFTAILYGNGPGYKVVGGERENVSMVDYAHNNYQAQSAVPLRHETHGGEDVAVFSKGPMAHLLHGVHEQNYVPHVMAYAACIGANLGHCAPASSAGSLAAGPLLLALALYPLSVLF
TNAP act hi DEA – TNAP (human) activation, high acceptor. P05186. purified TNAP, CDP-star luminescence, 1 M DEA, 30 min; stronger effect = higher value; 0 = EDTA background, 1 = DMSO-only activity. activation factor at 20 µM. 200,000 tested, under 10 active;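 active means activation factor at least 2 at 20 µM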
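Test system – human TNAP · Doses – 20 µM single point · Incubation – 30 min, room temperature · Signal – luminescent substrate turnover signal · Read-out basis – activation factor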
TNAP inh no acc – inhibitors of human TNAP without phosphate acceptor | P05186 | purified TNAP, CDP-star luminescence, 30 min | inhibition, % at 20 µM | 200,000 tested, 0.26% active | AID 1012;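 active means tissue-nonspecific alkaline phosphatase inhibition above about 50% at 20 µM in the single-dose screen, limit read from the data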
bCat KO growth – beta-catenin-lacking colon tumor cell growth suppression | viability, % at 10 µM | 140,000 tested, 1.5% active | HCT116 beta-catenin knockout viability, CellTiter-Glo, 60 h; stronger effect = lower value;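 active means viability at or under a set limit, the compound median less 4 SD, cut at about 6% in these data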
Lmaj promast 1uM – inhibitors of Leishmania major promastigote growth, repeat at 1 uM; L. major promastigote growth, resazurin fluorescence, 48 h; 1,100 tested, 13% active; shares compounds with L major viab; inhibition, % at 1 µM; AID 1258;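 active means inhibition above about 50% in both repeat tests, limit read from the data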
Large screens that a line does not name were inactive (follow-up assays come after a bar, where shown). Only some compounds are listed: those with a hit (about 9.6% of all), similar ones and a draw of the others.

Cc1ccc(C)c(Oc2coc3cc(OCC(=O)Nc4ccccc4C(C)C)ccc3c2=O)c1	none
Cc1csc(NC(=O)c2cc3c(s2)-c2ccccc2OC3)n1	none
CC1(c2ccc3noc(-c4cccc(F)c4)c3c2)OCCO1	none (no result: PTEN del growth, bCat KO growth)
C=CCNC(=O)/C(=C/c1cccc([N+](=O)[O-])c1)NC(=O)c1ccccc1	none (no result: PTEN del growth, bCat KO growth)
C/C(=N\O)C(=O)C(CN1CCCCC1)CN1CCCCC1	L major viab 78 | Lmaj promast 1uM inactive
CCOC(=O)N1CCN(c2nc(-c3ccc(F)cc3)cs2)CC1	none
Cc1cc(C)n(CCc2nc(-c3cc4ccccc4o3)cs2)n1	L major viab 100.0 | Lmaj promast 1uM inactive
CC(C)N1CCN(Cc2cccn2-c2ccccn2)CC1CCO (stereo not given)	none (no result: PTEN del growth, bCat KO growth)
O=C(O)c1ccccc1CSc1ncccc1C(=O)O	none (no result: PTEN del growth, bCat KO growth)
Cc1ccc2nc(SCC(=O)Nc3ccc4sc(C)nc4c3)c(C#N)cc2c1	none
COc1ccc(CSC2=NCCN2)cc1Cl	L major viab 99 | Lmaj promast 1uM inactive
CCC(NC(=O)c1ccccc1NC(=O)c1ccccc1)C(=O)OC (stereo not given)	none (no result: PTEN del growth, bCat KO growth)
CCOC(=O)C1C(C(=O)OCC)C1(c1ccccc1)c1ccccc1 (stereo not given)	L major viab 89.1 | Lmaj promast 1uM inactive
CCn1c(N2CCN(S(=O)(=O)c3ccc(Cl)cc3)CC2)nc2ccccc21	L major viab 81.1 (no result: PTEN del growth, bCat KO growth) | Lmaj promast 1uM inactive
Nc1nc(C(F)(F)F)cc(=O)n1N	none (no result: PTEN del growth, bCat KO growth)
Cc1nn(-c2ccccc2)c(N)c1C(O)(C(F)(F)F)C(F)(F)F	L major viab 98 | Lmaj promast 1uM inactive
CC1CCCCN1CCn1c(=S)[nH]c2cc3c(cc2c1=O)OCO3 (stereo not given)	none (no result: PTEN del growth, bCat KO growth)
CC(=O)OCC(=O)Nc1ccccc1C	none (no result: PTEN del growth, bCat KO growth)
Cc1cc(C)c(C(CC(=O)c2cccs2)C(C#N)C#N)c(C)c1 (stereo not given)	L major viab 92 | Lmaj promast 1uM inactive
COc1ccc(/C=C2\CN(Cc3ccccc3)C/C(=C\c3ccc(OC)cc3OC)C2=O)c(OC)c1	PTEN del growth 2.7, L major viab 71, bCat KO growth 4.8 | Lmaj promast 1uM inactive
c1cncc(C2Nc3ccccc3-c3nc4ccccc4n32)c1 (stereo not given)	L major viab 86 | Lmaj promast 1uM inconclusive
Cc1ccc(C(=O)Nc2cc3ccccc3oc2=O)cc1	none (no result: PTEN del growth, bCat KO growth)
Cc1cc([N+](=O)[O-])nn1CCCC(=O)Nc1c(C)n(C)n(-c2ccccc2)c1=O	none (no result: PTEN del growth, bCat KO growth)
CC(=O)N(c1ccccc1)C1CCCC1	none
COc1cc(NC(=O)COC(=O)CSc2cc(C)ccc2C)c(C)cc1[N+](=O)[O-]	none
O=C(N[C@@H](Cc1ccccc1)C(=O)O)c1c(F)c(F)c(F)c(F)c1F	none (no result: PTEN del growth, bCat KO growth)
CC(C)c1nccn1S(=O)(=O)c1cccc([N+](=O)[O-])c1	L major viab 52 | Lmaj promast 1uM inactive
c1ccc2c(-c3c[nH]c4ccccc34)c3ccccc3nc2c1	L major viab 55 | Lmaj promast 1uM inactive
O=c1cc(N2CCCCC2)nc2n1CCCS2	L major viab 71.3 | Lmaj promast 1uM inactive
O=C(NC1CCCC1)C(c1ccc(F)cc1)N(Cc1ccc(F)cc1)C(=O)c1ccn[nH]1 (stereo not given)	none
COc1ccc2c(c1)C1CC(C)(NC(=O)C1S(=O)(=O)c1ccc(F)cc1)O2 (stereo not given)	none
COc1ccc(C(=O)C[n+]2ccc(-c3nnc4n3CCC4)cc2)cc1	none
COc1ccc(N(CC(=O)Nc2cccc(N(C)S(C)(=O)=O)c2)S(=O)(=O)c2ccccc2)cc1Cl	L major viab 56 (no result: PTEN del growth, bCat KO growth) | Lmaj promast 1uM inactive
COc1ccc(NC(=O)COC(=O)c2ccc(S(=O)(=O)N(C)c3ccccc3OC)cc2)c(OC)c1	L major viab 99 (no result: PTEN del growth, bCat KO growth) | Lmaj promast 1uM inactive
COCCCC/C(=N\OCCN)c1ccc(C(F)(F)F)cc1	L major viab 80.2 | Lmaj promast 1uM inactive
Cc1cccc(NC(=O)CSc2nc(N)c(NC(=O)c3cccs3)c(=O)[nH]2)c1	none
Cn1c(N)c(C(=O)COC(=O)CC2CC3CCC2C3)c(=O)n(C)c1=O (stereo not given)	none (no result: PTEN del growth, bCat KO growth)
S=c1[nH]c(-c2ccccc2)cs1	L major viab 77 (no result: PTEN del growth, bCat KO growth) | Lmaj promast 1uM inactive
Cc1ccc(C)c(Nc2c(F)c(F)c(F)c(F)c2C(=O)O)c1	none (no result: PTEN del growth, bCat KO growth)
CCn1c(Cc2ccccc2)nnc1SCC(=O)NC(C)(C)C	none
O=C(COC(=O)C(c1ccccc1)c1ccccc1)NCc1ccco1	none (no result: PTEN del growth, bCat KO growth)
COC(=O)[C@@H]1CC[C@H](C)[C@@H](c2ccc(C)cc2)N1C(=O)c1ccc(/C=N/O[C@@H](C)CN2CCCCc3nc(C)c(C)cc32)cc1	L major viab 100, bCat KO growth 5.9 | Lmaj promast 1uM inactive
Cc1ccc(S(=O)(=O)C(c2ccccc2)c2c(C)noc2C)cc1 (stereo not given)	L major viab 60.8 | Lmaj promast 1uM inactive
Cc1ccc(NCC(=O)N/N=C\C(Br)=C\c2ccccc2)cc1	PTEN del growth 2.7, L major viab 68, bCat KO growth 2.6 | Lmaj promast 1uM inactive
CC1(C)Cc2ccccc2-c2nnc(-c3ccc4ccccc4n3)n21	L major viab 62.4 | Lmaj promast 1uM 56.6
CCOC(=O)c1nnn(CC(=O)NC(=O)Nc2ccc(F)cc2)c1C(=O)OCC	none (no result: PTEN del growth, bCat KO growth)
N#Cc1ccc(Oc2ccc(-c3nc4ccccc4nc3-c3ccccc3)cc2)cc1C#N	L major viab 93 | Lmaj promast 1uM inactive
O=c1[nH]c(SCc2cccc(Cl)c2)nc2c1CCCC2	none
COc1ccc(/C(C)=N/OCC(=O)N2CC3(C)CC2CC(C)(C)C3)cc1 (stereo not given)	L major viab 62.9 | Lmaj promast 1uM inactive
Cc1occc1C(=O)NNC(=O)C1CCCCC1	L major viab 72 | Lmaj promast 1uM inactive
Oc1ccc(C(=S)N2CCCCCC2)cc1	none
CC(SCC(=O)NC12CC3CC(CC(C3)C1)C2)C(=O)O (stereo not given)	L major viab 56 | Lmaj promast 1uM inactive
CCCC1N2CC3([N+](=O)[O-])CN1CC([N+](=O)[O-])(C2)C3(C)C (stereo not given)	none
OC(CNCc1ccc(Cl)cc1)(c1ccccc1)c1ccc(F)cc1 (stereo not given)	none (no result: PTEN del growth, bCat KO growth)
Nc1nc2c(F)c(F)c(F)cc2s1	none (no result: PTEN del growth, bCat KO growth)
Cc1ccc2cc(C)c(Sc3nnnn3-c3ccccc3)nc2c1	L major viab 60 | Lmaj promast 1uM inactive
Cc1ccn2cc(C34CC5CC(CC(C5)C3)C4)nc2c1	L major viab 60 (no result: PTEN del growth, bCat KO growth) | Lmaj promast 1uM inactive
Cc1ccccc1NS(=O)(=O)c1cc(C(=O)NCc2ccco2)ccc1C	L major viab 59.4 | Lmaj promast 1uM inactive
COc1ccc(C2=NN(c3nc4ccccc4s3)C(=O)/C2=C\N(C)C)cc1	L major viab 53.9 | Lmaj promast 1uM inactive
CC12CCCCN1CCCc1c2[nH]c2ccccc12 (stereo not given)	L major viab 64 | Lmaj promast 1uM inactive
Nc1cc(=O)[nH]c(SCc2cccc(Cl)c2)n1	none
c1ccc(Cc2ccc(OCCn3cncn3)cc2)cc1	none
CSCCC(NC(=O)c1cccc([N+](=O)[O-])c1)C(=O)O (stereo not given)	L major viab 79 | Lmaj promast 1uM inactive
COc1ccc([N+](=O)[O-])cc1N(CC(O)CN(C)C)S(=O)(=O)c1ccccc1 (stereo not given)	none
Cc1onc(-c2ccccc2Cl)c1-c1nc(-c2ccccn2)no1	L major viab 75 | Lmaj promast 1uM inactive
